We go through two compounds from ChEMBL document CHEMBL4382246, “Synthesis, biological evaluation, and molecular docking investigation of 3-amidoindoles as potent tubulin polymerization inhibitors” (Eur J Med Chem, 2019).

One assay has as its system MCF7. The assay can be described thus: Cytotoxicity against human MCF7 cells after 72 hrs by MTT assay. Format: functional, cell-based. The note with it: MCF7, 72 h. In short, it runs like this: (§1)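 Lines kept in RPMI-1640 with 10% FBS. Cells were seeded at 2×10³ per well and allowed to attach for 24 h at 37 °C. Medium was then replaced with medium holding serial dilutions from 100 mM DMSO stocks, with 0.1% DMSO as negative control, for 72 h at 37 °C. […] IC50 was fitted from the concentration series as the mean ± SD of three independent experiments run in duplicate.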

The test system of another assay is MDA-MB-231. The assay can be described thus: Cytotoxicity against human MDA-MB-231 cells after 72 hrs by MTT assay. The format is functional, cell-based. The note with it: MDA-MB-231, 72 h. Put shortly:
as §1

In assay [1] the test system is BT-549. Description: Cytotoxicity against human BT549 cells after 72 hrs by MTT assay. Format: functional, cell-based. The following applies: BT-549, 72 h. Put shortly: as §1
Background: Formazan colour is commonly taken as a measure of viable cells.

A further assay has as its system T47D. Description: Cytotoxicity against human T47D cells after 72 hrs by MTT assay. Format: functional, cell-based. Put shortly: as §1
The next assay deals with MDA-MB-468. Description: Cytotoxicity against human MDA-MB-468 cells after 72 hrs by MTT assay. Format: functional, cell-based. The note with it: MDA-MB-468, 72 h. In short, it runs like this:
as §1

The test system of a further assay is Hs-578T. The assay can be described thus: Cytotoxicity against human Hs578T cells after 72 hrs by MTT assay. Format: functional, cell-based. In short, it runs like this: as §1
In assay [2] the test system is BT-549. The assay can be described thus: Cell cycle arrest in human BT549 cells assessed as accumulation of cells at G0/G1 phase at 8 uM after 24 hrs by propidium iodide staining-based flow cytometric analysis (reference value: 65.28%). Format: functional. Background: A flow cytometer gives signals particle by particle.
Assay [3] deals with BT-549. Description: Cell cycle arrest in human BT549 cells assessed as accumulation of cells at S phase at 8 uM after 24 hrs by propidium iodide staining-based flow cytometric analysis (reference value: 25.84%). Format: functional.
In assay [4] the test system is BT-549. Description: Cell cycle arrest in human BT549 cells assessed as accumulation of cells at G2/M phase at 8 uM after 24 hrs by propidium iodide staining-based flow cytometric analysis (reference value: 8.88%). Format: functional.
For assay [5], the system named is BT-549. The assay can be described thus: Cell cycle arrest in human BT549 cells assessed as accumulation of cells at G0/G1 phase at 2 uM after 24 hrs by propidium iodide staining-based flow cytometric analysis (reference value: 65.28%). Format: functional.
For assay [6], the system named is BT-549. Description: Cell cycle arrest in human BT549 cells assessed as accumulation of cells at S phase at 2 uM after 24 hrs by propidium iodide staining-based flow cytometric analysis (reference value: 25.84%). The format is functional.
Assay [7] concerns BT-549. Description: Cell cycle arrest in human BT549 cells assessed as accumulation of cells at G2/M phase at 2 uM after 24 hrs by propidium iodide staining-based flow cytometric analysis (reference value: 8.88%). Format: functional.
Assay [8] relates to BT-549. The assay can be described thus: Cell cycle arrest in human BT549 cells assessed as accumulation of cells at G0/G1 phase at 4 uM after 24 hrs by propidium iodide staining-based flow cytometric analysis (reference value: 65.28%). The format is functional.
The test system of assay [9] is BT-549. The assay can be described thus: Cell cycle arrest in human BT549 cells assessed as accumulation of cells at S phase at 4 uM after 24 hrs by propidium iodide staining-based flow cytometric analysis (reference value: 25.84%). Format: functional.
Assay [10] relates to BT-549. Description: Cell cycle arrest in human BT549 cells assessed as accumulation of cells at G2/M phase at 4 uM after 24 hrs by propidium iodide staining-based flow cytometric analysis (reference value: 8.88%). Format: functional.
Assay [11] deals with BT-549. Description: Cell cycle arrest in human BT549 cells after 24 hrs by propidium iodide staining-based flow cytometric analysis. The format is functional.
Assay [12] addresses T1, Tubulin alpha (Homo sapiens) (UniProt P0DPH7+P68366+Q71U36+P68363+Q9BQE3+Q6PEY2+A6NHL2+Q9NY65). Description: Disruption of alpha-tubulin in human BT549 cells at 10 uM after 6 hrs by FITC/DAPI staining-based confocal microscopic analysis. The format is cell-based. Put shortly: (§2)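 BT549 cells (2×10⁴ per well) were attached overnight on glass coverslips, then exposed to 10 or 20 µM, or to 0.1% DMSO, for 6 h. Cells were fixed in 4% paraformaldehyde, permeabilized with 0.1% Triton X-100 and blocked in 5% BSA for 60 min. Primary antibodies were α-tubulin mouse and β-tubulin rabbit monoclonals, applied overnight at 4 °C. Secondaries were FITC anti-mouse and Alexa Fluor 555 anti-rabbit, with DAPI for nuclei, and cells were imaged by laser scanning confocal microscopy.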

Assay [13] concerns the target T2, Tubulin beta (Homo sapiens) (UniProt P68371+Q9H4B7+Q13509+P04350+Q3ZCM7+P07437+Q13885+Q9BVA1+Q9BUF5+A6NNZ2). Description: Disruption of beta-tubulin in human BT549 cells at 10 uM after 6 hrs by FITC/DAPI staining-based confocal microscopic analysis. The format is cell-based. Put shortly:
as §2

For assay [14], the target named is T1, Tubulin alpha (Homo sapiens). The assay can be described thus: Disruption of alpha-tubulin in human BT549 cells assessed as loss of cellular structure at 10 uM after 6 hrs by FITC/DAPI staining-based confocal microscopic analysis. Format: cell-based. In short, it runs like this:
as §2

The target is the same in assay [15]. Description: Disruption of alpha-tubulin in human BT549 cells assessed as formation of cellular rounding at 10 uM after 6 hrs by FITC/DAPI staining-based confocal microscopic analysis. The format is cell-based. In short, it runs like this: as §2
Assay [16] addresses T2, Tubulin beta (Homo sapiens). Description: Disruption of beta-tubulin in human BT549 cells assessed as loss of cellular structure at 10 uM after 6 hrs by FITC/DAPI staining-based confocal microscopic analysis. The format is cell-based. In short, it runs like this: as §2
Assay [17] has the same target. Description: Disruption of beta-tubulin in human BT549 cells assessed as formation of cellular rounding at 10 uM after 6 hrs by FITC/DAPI staining-based confocal microscopic analysis. Format: cell-based. Put shortly: as §2
Assay [18] has as its target T1, Tubulin alpha (Homo sapiens). Description: Disruption of alpha-tubulin in human BT549 cells assessed as short microtubule at 20 uM after 6 hrs by FITC/DAPI staining-based confocal microscopic analysis. The format is cell-based. Put shortly: as §2
For assay [19] the target is unchanged. The assay can be described thus: Disruption of alpha-tubulin in human BT549 cells assessed as round cell shape at 20 uM after 6 hrs by FITC/DAPI staining-based confocal microscopic analysis. In short, it runs like this:
as §2

Assay [20] shares this target. Description: Disruption of alpha-tubulin in human BT549 cells assessed as wrapped microtubule at 20 uM after 6 hrs by FITC/DAPI staining-based confocal microscopic analysis. The format is cell-based. In short, it runs like this: as §2
The target in assay [21] is T2, Tubulin beta (Homo sapiens). The assay can be described thus: Disruption of beta-tubulin in human BT549 cells assessed as short microtubule at 20 uM after 6 hrs by FITC/DAPI staining-based confocal microscopic analysis. Format: cell-based. Put shortly:
as §2

The target is the same in assay [22]. The assay can be described thus: Disruption of beta-tubulin in human BT549 cells assessed as round cell shape at 20 uM after 6 hrs by FITC/DAPI staining-based confocal microscopic analysis. Put shortly:
as §2

Another assay has as its target Tubulin (Sus scrofa) (UniProt P02554+P02550). The assay can be described thus: Inhibition of pig brain tubulin polymerization at 10 uM by spectrophotometric analysis relative to control. Put shortly: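 Tubulin polymerization inhibition was measured with compounds at a final concentration of 10 µM.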
The target in another assay is Tubulin (Sus scrofa, UniProt P02554+P02550). Description: Inhibition of pig brain tubulin polymerization by spectrophotometric analysis.
Assay [23] addresses T2, Tubulin beta (Homo sapiens). Description: Disruption of beta-tubulin in human BT549 cells assessed as wrapped microtubule at 20 uM after 6 hrs by DAPI staining-based confocal microscopic analysis.

Active and inactive are the calls of the source. The calls are words filed in the database; no cut-off is given here.

Sequence of Tubulin (Sus scrofa) (P02550 whole entry, looked up): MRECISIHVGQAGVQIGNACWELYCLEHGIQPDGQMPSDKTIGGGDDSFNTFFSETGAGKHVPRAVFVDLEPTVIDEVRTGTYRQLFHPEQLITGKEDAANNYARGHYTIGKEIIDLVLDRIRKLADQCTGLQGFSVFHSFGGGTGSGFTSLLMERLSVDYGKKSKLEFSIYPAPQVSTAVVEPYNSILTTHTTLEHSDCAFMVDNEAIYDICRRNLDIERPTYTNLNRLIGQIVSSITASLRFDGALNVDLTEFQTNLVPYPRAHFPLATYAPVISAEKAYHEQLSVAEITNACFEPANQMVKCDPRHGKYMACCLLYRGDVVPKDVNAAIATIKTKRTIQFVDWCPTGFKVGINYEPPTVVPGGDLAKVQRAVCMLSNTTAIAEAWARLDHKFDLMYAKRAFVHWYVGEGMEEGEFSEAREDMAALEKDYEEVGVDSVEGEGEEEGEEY
Sequence of Tubulin (Sus scrofa) (P02554 whole entry, looked up): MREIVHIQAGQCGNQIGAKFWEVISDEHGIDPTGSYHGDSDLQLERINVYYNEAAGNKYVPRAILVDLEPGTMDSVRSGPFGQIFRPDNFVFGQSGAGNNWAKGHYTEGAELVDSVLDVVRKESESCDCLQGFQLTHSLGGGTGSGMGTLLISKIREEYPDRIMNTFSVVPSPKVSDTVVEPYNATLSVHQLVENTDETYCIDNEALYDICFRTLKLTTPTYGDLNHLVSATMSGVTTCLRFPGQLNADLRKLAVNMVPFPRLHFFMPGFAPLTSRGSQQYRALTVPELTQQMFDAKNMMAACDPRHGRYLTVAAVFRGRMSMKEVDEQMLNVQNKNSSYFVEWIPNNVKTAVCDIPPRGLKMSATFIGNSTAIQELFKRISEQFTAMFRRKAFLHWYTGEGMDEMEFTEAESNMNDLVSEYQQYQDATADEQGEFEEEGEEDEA

The IC50 is the concentration at which inhibition is half-maximal. Read a high IC50 as lower potency. On to `COc1ccc(/C=C\c2cc(OC)c(OC)c(OC)c2)cc1O` [COMBRETASTATIN A4], for which the IC50 came out at 3 nM in the assay with MCF7; 3.17 nM in the assay on MDA-MB-231; 1.71 nM with BT-549 [1]; 1.89 nM in the assay with T47D; 1.55 nM in the assay with MDA-MB-468; 1.36 nM in the assay on Hs-578T. Moreover, the Activity in the assay with BT-549 [2] is given as 8.9%; in the assay on BT-549 [3], 18.2%; in the assay on BT-549 [4], 72.9%.
By inhibition is commonly meant the percentage by which the read-out fell short of the control. High values mean a strong effect, low ones a weak effect. As to `COc1cc(C(=O)Nc2c(C(=O)c3ccc(Cl)cc3)[nH]c3cc(Cl)ccc23)cc(OC)c1OC`, the IC50 was 10900 nM in the assay with MCF7; 6430 nM with MDA-MB-231; 3170 nM in the assay on BT-549 [1]; 40 nM with T47D; 7920 nM with MDA-MB-468; over 100000 nM in the assay with Hs-578T. This compound returned an IC50 on Tubulin of 9500 nM. Moreover, the Activity was 32.1% with BT-549 [5]; 41.6% with BT-549 [6]; 26.29% in the assay with BT-549 [7]; 31.07% in the assay on BT-549 [8]; 33.01% with BT-549 [9]; 35.92% in the assay on BT-549 [10]. Further, the Activity in the assay with BT-549 [2] is 19.76%; in the assay on BT-549 [3], 23.66%; in the assay with BT-549 [4], 56.58%; in the assay on BT-549 [11] it was “Dose-dependent effect”. Also, the result in assay [12], in [13], in assay [14], in assay [15], in assay [16] and in [17] was Active. Further, the outcome in [18], in assay [19], in [20], in assay [21], in assay [22] and in assay [23] was Active. The compound further had an inhibition against Tubulin (Sus scrofa) of 59%.
